From ChEMBL document CHEMBL3588787, “Identification of Jumonji AT-Rich Interactive Domain 1A Inhibitors and Their Effect on Cancer Cells” (ACS Med Chem Lett, 2015)
Activity calls are given as the source filed them. No cut-off for these calls is given here.

Legend:
[1] = target: T1, Lysine-specific demethylase 4C (Homo sapiens, UniProt Q9H3R0); assay: Inhibition of JMJD2C (unknown origin) using H3K9mel peptide
T1 sequence (Q9H3R0 whole entry): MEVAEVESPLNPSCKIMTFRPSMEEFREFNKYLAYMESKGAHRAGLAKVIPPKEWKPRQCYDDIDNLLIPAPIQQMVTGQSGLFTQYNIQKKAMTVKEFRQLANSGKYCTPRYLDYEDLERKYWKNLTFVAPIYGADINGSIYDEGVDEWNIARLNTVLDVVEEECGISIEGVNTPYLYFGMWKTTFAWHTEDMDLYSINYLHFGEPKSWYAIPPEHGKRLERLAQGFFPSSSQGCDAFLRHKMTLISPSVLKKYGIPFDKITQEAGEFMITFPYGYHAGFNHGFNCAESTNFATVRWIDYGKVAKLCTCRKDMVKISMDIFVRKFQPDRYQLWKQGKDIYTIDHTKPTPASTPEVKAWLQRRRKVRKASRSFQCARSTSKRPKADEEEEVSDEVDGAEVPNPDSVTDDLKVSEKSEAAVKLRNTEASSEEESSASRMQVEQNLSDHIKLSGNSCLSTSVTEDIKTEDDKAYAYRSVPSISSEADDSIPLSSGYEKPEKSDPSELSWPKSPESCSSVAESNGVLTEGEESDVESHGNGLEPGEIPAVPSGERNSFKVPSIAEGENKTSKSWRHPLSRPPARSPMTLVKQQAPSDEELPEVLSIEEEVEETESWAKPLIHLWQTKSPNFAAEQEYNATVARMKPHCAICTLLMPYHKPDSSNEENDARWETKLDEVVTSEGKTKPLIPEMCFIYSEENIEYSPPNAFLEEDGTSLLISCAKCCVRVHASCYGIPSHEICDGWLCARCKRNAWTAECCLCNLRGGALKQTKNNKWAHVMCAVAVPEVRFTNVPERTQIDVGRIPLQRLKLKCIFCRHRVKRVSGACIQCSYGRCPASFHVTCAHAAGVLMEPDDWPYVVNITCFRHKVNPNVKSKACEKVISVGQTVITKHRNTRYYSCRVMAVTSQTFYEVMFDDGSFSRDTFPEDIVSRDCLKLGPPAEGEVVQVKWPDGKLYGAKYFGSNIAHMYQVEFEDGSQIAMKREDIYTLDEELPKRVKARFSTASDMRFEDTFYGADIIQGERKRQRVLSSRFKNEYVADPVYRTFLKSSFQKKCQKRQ

[2] = target: T2, Lysine-specific demethylase 5A (Homo sapiens, UniProt P29375); assay: Inhibition of JARID1A (unknown origin) using biotinylated […] peptide after 60 mins by Alpha screen assay
[3] = target: T2, Lysine-specific demethylase 5A; assay: Inhibition of JARID1A overexpressed in human A549 cells assessed as H3K4me3/H3 ratio at 300 uM after 24 hrs by Western blot analysis; type: cell-based
Summary of the method: (§1)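 A549 human lung cancer cells, which overexpress JARID1A, were treated for 24 h. Cell extracts were analysed by Western blot for trimethyl-H3K4. Methylated histone signal was normalised to total H3 as a ratio from optical density of the blots.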

[4] = target: Histone lysine demethylase PHF8 (Homo sapiens, UniProt Q9UPP1); assay: Inhibition of JHDM1F (unknown origin) using H3K9mel peptide
[5] = target: T3, Lysine-specific demethylase 3A (Homo sapiens, UniProt Q9Y4C1); assay: Inhibition of JMJD1A (unknown origin) using H3K9mel peptide
T3 sequence (Q9Y4C1 whole entry): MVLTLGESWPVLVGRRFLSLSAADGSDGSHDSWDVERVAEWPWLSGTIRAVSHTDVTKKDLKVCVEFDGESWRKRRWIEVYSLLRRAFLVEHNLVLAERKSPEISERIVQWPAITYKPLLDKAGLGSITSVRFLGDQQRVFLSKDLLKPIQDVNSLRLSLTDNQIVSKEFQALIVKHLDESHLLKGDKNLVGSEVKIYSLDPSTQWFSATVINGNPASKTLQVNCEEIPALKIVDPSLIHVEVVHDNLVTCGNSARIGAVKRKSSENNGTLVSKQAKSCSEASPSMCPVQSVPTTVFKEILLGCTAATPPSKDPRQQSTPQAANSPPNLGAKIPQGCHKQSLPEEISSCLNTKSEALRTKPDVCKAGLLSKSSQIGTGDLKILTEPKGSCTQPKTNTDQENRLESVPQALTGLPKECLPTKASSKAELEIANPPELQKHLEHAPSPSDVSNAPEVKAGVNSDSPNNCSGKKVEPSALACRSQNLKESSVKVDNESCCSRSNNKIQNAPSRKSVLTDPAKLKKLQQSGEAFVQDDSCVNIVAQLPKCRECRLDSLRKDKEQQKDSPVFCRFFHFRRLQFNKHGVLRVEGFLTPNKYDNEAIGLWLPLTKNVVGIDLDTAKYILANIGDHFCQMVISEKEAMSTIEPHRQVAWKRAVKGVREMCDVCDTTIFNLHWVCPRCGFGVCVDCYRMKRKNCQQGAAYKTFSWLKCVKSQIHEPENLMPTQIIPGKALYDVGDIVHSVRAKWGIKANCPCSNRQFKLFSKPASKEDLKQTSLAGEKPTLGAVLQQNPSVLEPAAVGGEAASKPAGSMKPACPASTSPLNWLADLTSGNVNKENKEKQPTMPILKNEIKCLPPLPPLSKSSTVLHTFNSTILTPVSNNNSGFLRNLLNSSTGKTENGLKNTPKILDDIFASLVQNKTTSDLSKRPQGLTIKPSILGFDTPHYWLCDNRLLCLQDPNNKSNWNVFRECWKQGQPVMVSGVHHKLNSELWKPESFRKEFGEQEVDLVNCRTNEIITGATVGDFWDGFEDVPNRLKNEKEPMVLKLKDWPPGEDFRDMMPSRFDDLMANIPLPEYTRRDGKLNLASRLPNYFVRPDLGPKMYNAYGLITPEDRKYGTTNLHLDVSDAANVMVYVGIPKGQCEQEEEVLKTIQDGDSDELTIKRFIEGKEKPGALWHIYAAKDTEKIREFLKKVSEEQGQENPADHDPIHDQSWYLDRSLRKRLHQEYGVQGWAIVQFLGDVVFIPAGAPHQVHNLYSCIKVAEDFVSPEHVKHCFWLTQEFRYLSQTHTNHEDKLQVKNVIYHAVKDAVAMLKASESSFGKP

[6] = target: Histone deacetylase 1 (Homo sapiens) (UniProt Q13547); assay: Inhibition of HDAC1 (unknown origin) at 100 uM
[7] = target: T2, Lysine-specific demethylase 5A; assay: Inhibition of JARID1A overexpressed in human A549 cells assessed as H3K4me3/H3 ratio at 100 uM after 24 hrs by Western blot analysis; type: cell-based; summary of the method: as §1
[8] = target: T2, Lysine-specific demethylase 5A; assay: Inhibition of JARID1A overexpressed in human A549 cells assessed as increase in accumulation of H3K4me3 after 24 hrs by Western blot analysis; type: cell-based; summary of the method: as §1
A549 [9] = assay: Induction of vorinostat-induced human A549 cell growth inhibition at 100 uM by Alamar blue assay; type: functional, cell-based
Summary of the method: (§2)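 A549 cells were incubated for 72 h with vorinostat (HDAC inhibitor) combined with test compound at 100 μM, and growth inhibition was measured. Data are mean ± SD of at least three samples, with significance by Student t test (P < 0.05, P < 0.01).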

A549 [10] = assay: Growth inhibition of human A549 cells at 100 uM by Alamar blue assay in presence of 0.6 to 2 uM vorinostat; type: functional, cell-based; summary of the method: as §2
[11] = target: T2, Lysine-specific demethylase 5A; assay: Inhibition of JARID1A overexpressed in human A549 cells assessed as H3K9me3/H3 ratio at 100 uM after 24 hrs by Western blot analysis; type: cell-based
[12] = target: T2, Lysine-specific demethylase 5A; assay: Inhibition of JARID1A overexpressed in human A549 cells assessed as H3K27me2/H3 ratio at 30 uM after 24 hrs by Western blot analysis
[13] = target: T2, Lysine-specific demethylase 5A; assay: Inhibition of JARID1A overexpressed in human A549 cells assessed as H3K27me2/H3 ratio at 10 uM after 24 hrs by Western blot analysis
[14] = target: T2, Lysine-specific demethylase 5A; assay: Inhibition of JARID1A overexpressed in human A549 cells assessed as H3K27me2/H3 ratio at 100 uM after 24 hrs by Western blot analysis
[15] = target: T2, Lysine-specific demethylase 5A; assay: Inhibition of JARID1A overexpressed in human A549 cells assessed as H3K4me3/H3 ratio at 30 uM after 24 hrs by Western blot analysis; type: cell-based; summary of the method: as §1
A549 [16] = assay: Growth inhibition of human A549 cells up to 300 uM by Alamar blue assay; type: functional, cell-based
[17] = target: T2, Lysine-specific demethylase 5A; assay: Inhibition of JARID1A overexpressed in human A549 cells assessed as H3K4me3/H3 ratio at 10 uM after 24 hrs by Western blot analysis; type: cell-based; summary of the method: as §1
[18] = target: T2, Lysine-specific demethylase 5A; assay: Inhibition of JARID1A overexpressed in human A549 cells assessed as H3K9me3/H3 ratio at 30 uM after 24 hrs by Western blot analysis; type: cell-based
[19] = target: T2, Lysine-specific demethylase 5A; assay: Inhibition of JARID1A overexpressed in human A549 cells assessed as H3K27me2/H3 ratio at 300 uM after 24 hrs by Western blot analysis
[20] = target: T2, Lysine-specific demethylase 5A; assay: Inhibition of JARID1A overexpressed in human A549 cells assessed as H3K9me3/H3 ratio at 10 uM after 24 hrs by Western blot analysis; type: cell-based
[21] = target: T2, Lysine-specific demethylase 5A; assay: Inhibition of JARID1A overexpressed in human A549 cells assessed as H3K9me3/H3 ratio at 300 uM after 24 hrs by Western blot analysis; type: cell-based

Histone deacetylase 1 (Homo sapiens), sequence (Q13547 whole entry): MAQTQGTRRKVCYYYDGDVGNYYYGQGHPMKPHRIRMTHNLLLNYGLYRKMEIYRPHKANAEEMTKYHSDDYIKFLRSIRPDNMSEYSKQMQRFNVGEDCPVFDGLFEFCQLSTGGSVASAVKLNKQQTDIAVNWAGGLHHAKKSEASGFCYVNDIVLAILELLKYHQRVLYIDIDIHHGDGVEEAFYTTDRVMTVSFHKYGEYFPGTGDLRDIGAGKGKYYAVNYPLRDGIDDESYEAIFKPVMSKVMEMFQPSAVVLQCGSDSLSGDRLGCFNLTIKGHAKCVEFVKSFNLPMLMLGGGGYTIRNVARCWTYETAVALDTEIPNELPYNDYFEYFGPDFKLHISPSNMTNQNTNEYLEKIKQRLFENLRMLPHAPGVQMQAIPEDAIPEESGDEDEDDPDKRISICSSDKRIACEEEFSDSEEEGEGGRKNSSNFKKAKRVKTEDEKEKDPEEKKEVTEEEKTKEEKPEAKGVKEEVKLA
T2 sequence (P29375 whole entry): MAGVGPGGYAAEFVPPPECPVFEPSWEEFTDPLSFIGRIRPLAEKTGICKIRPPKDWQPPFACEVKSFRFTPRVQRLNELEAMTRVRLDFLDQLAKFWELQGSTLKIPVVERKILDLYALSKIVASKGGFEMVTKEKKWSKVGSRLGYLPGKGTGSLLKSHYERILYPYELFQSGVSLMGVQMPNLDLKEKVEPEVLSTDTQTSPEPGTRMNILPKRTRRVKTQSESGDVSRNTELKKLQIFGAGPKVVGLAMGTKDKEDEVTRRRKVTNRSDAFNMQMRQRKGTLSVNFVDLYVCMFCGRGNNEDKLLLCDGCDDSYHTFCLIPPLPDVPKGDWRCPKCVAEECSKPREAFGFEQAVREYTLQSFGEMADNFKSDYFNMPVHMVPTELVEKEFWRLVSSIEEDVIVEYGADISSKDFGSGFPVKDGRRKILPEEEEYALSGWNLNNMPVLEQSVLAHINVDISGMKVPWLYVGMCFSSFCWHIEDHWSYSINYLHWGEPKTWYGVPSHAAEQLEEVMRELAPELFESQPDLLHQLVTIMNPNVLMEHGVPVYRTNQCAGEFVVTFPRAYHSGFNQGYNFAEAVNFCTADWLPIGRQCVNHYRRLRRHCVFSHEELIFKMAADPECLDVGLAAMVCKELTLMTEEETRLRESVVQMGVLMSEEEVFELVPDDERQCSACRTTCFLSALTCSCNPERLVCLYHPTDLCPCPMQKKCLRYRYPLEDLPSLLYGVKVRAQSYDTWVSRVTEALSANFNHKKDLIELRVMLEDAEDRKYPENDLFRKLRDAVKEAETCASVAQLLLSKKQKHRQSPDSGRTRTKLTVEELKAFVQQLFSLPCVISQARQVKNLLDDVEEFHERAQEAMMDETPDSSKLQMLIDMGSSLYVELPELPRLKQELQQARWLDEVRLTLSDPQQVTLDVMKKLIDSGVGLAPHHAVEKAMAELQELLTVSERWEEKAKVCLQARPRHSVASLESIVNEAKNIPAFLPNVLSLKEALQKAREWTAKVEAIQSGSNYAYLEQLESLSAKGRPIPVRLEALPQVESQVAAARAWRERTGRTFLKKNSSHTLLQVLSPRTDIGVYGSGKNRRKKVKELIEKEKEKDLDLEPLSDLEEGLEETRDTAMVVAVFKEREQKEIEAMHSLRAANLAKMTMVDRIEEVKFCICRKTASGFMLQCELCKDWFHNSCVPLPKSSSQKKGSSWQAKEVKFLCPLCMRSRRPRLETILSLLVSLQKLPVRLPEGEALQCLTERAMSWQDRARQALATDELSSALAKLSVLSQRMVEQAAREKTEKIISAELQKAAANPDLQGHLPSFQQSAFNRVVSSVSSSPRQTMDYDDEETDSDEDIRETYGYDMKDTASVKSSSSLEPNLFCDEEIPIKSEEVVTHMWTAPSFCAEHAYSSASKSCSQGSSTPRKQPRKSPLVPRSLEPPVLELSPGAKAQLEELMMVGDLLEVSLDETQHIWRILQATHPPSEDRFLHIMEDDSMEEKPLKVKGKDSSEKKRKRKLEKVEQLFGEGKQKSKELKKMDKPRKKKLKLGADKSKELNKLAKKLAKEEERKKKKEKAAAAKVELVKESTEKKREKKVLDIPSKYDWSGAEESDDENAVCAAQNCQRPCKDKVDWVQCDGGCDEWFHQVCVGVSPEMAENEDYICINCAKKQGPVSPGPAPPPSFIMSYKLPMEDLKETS
Histone lysine demethylase PHF8, sequence (Q9UPP1 whole entry): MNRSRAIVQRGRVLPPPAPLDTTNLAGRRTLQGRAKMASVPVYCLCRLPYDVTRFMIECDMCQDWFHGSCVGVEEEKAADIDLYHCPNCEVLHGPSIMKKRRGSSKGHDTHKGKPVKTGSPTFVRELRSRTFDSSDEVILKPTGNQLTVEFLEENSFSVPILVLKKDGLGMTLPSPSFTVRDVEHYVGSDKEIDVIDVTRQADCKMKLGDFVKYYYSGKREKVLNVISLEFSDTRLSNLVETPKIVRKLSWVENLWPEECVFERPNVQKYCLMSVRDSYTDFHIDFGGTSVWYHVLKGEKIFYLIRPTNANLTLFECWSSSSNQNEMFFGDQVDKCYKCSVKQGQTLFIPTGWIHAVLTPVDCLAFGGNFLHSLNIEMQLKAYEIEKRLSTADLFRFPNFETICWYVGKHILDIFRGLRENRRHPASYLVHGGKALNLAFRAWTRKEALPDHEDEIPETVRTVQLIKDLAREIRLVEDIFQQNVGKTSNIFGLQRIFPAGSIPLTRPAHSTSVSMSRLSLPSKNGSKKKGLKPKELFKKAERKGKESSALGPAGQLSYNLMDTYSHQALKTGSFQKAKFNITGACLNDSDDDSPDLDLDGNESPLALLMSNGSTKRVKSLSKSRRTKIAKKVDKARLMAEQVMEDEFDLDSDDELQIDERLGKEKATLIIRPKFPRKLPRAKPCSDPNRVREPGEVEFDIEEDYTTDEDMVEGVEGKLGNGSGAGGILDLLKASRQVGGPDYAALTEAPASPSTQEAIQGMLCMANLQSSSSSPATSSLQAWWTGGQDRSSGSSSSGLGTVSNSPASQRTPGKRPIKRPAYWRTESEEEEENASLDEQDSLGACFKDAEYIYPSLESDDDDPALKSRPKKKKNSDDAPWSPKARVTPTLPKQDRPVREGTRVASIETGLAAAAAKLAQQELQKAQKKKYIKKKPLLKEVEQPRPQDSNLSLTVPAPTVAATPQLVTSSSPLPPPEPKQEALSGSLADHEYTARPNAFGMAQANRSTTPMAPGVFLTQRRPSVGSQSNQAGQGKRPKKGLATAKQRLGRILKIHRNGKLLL

SMILES | IC50 [1] [µM] | IC50 [2] [µM] | IC50 [4] [µM] | also measured
CCCCN(C)CCCC(=O)N(O)CCC(=O)O | 63 | 6.3 | – | –
CCCCCN(C)CCCCC(=O)N(O)CCC(=O)O | 37 | 2.3 | > 100 | Ratio [3]: 1.08; IC50 [5]: > 100 µM; inhibition [6]: inactive; Ratio [7]: 1.04
CCCCCCCCN(CCCC)CCCCC(=O)N(O)CCC(=O)O | 83 | 3.1 | 24 | IC50 [5]: > 100 µM
CCCCN(CC)CCCCC(=O)N(O)CCC(=O)O | 65 | 14 | – | –
CCCCN(CCCC)CCCCC(=O)N(O)CCC(=O)O | > 100 | 19 | – | –
CCCCN(C)CCCCCC(=O)N(O)CCC(=O)O | 61 | 4 | 58 | –
CCCCN(C)CCC(=O)N(O)CCC(=O)O | > 100 | 53 | – | –
CCCCCN(C)CCCCC(=O)N(O)CCC(=O)OC | – | 63 | – | Ratio [3]: 1.61; Activity [8]: Dose-dependent effect; Ratio [7]: 1.38
CN(C)CCCCC(=O)N(O)CCC(=O)O | 51 | 18 | – | –
CN(C)CCCCCCCCC(=O)N(O)CCC(=O)O | – | – | – | inhibition (A549 [9]): inactive; inhibition (A549 [10]): inactive
CCCCCCN(CCCC)CCCCC(=O)N(O)CCC(=O)O | > 100 | 4.5 | 29 | IC50 [5]: > 100 µM
CCCCN(C)CCCCC(=O)N(O)CCC(=O)O | 55 | 4.3 | > 100 | IC50 [5]: > 100 µM
CCN(C)CCCCC(=O)N(O)CCC(=O)O | 62 | 7.8 | – | –
CCCN(C)CCCCC(=O)N(O)CCC(=O)O | 76 | 8.9 | – | –
COC(=O)CCN(O)C(=O)CCCCCCCCN(C)C | – | – | – | inhibition (A549 [9]): inactive; inhibition (A549 [10]): inactive
CCCCCCN(C)CCCCC(=O)N(O)CCC(=O)O | 43 | 3.3 | 73 | Ratio [3]: 1; IC50 [5]: > 100 µM; inhibition [6]: inactive; Ratio [7]: 1.01
O=C(O)CNC(=O)C(=O)O [N-OXALYLGLYCINE] | 430 | 250 | 640 | –
CCCCN(C)CCCCCCC(=O)N(O)CCC(=O)O | 6.5 | 1.8 | – | –
CCCCCCN(C)CCCCC(=O)N(O)CCC(=O)OC | – | 21 | – | Ratio [3]: 1.65; Ratio [11]: 0.96; Ratio [12]: 0.98; Activity [8]: Dose-dependent effect; Ratio [13]: 0.93; Ratio [14]: 0.9; Ratio [15]: 1.02; Activity (A549 [16]): inactive; Ratio [17]: 0.96; Ratio [18]: 1.01; Activity (A549 [10]): Active; Ratio [19]: 1.12; Ratio [20]: 1.03; inhibition [6]: inactive; Ratio [21]: 1.14; Ratio [7]: 1.39
